ChEMBL document CHEMBL3526081 (Drug Metab Dispos, 2011)

How the values were obtained:
[1] = Drug metabolism in Colony-bred Chinese Bama minipig liver microsomes assessed as 1alpha-hydroxylcinobufagin formation at 100 uM at 37 degC after 30 mins by UFLC-ESI-MS analysis in presence of NADPH-generating system; type: ADME, Sus scrofa; conditions: pig, 0.5 h
In short: (§1)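 Liver microsomes (0.3 mg protein/ml) incubated with 100 µM substrate at 37°C for 30 min, in 100 mM potassium phosphate pH 7.4 with NADPH-generating system (1 mM NADP+, 10 mM glucose 6-phosphate, 1 unit/ml G6PDH, 4 mM MgCl2). Acetonitrile ≤1% final. Stopped with ice-cold acetonitrile and centrifuged. Metabolites identified by UFLC-ESI-MS and quantified by UFLC-DAD at 294 nm against authentic standard curves.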

[2] = Drug metabolism in Swiss-Hauschka (ICR) mouse liver microsomes assessed as 5beta-hydroxylcinobufagin formation at 100 uM at 37 degC after 30 mins by UFLC-ESI-MS analysis in presence of NADPH-generating system; type: ADME; conditions: 0.5 h; in short: as §1
[3] = Drug metabolism in Colony-bred Chinese Bama minipig liver microsomes assessed as 5beta-hydroxylcinobufagin formation at 100 uM at 37 degC after 30 mins by UFLC-ESI-MS analysis in presence of NADPH-generating system; type: ADME, Sus scrofa; conditions: pig, 0.5 h; in short: as §1
[4] = Drug metabolism in cynomolgus monkey liver microsomes assessed as 5beta-hydroxylcinobufagin formation at 100 uM at 37 degC after 30 mins by UFLC-ESI-MS analysis in presence of NADPH-generating system; type: ADME, Macaca fascicularis; conditions: 0.5 h; in short: as §1
[5] = Drug metabolism in Swiss-Hauschka (ICR) mouse liver microsomes assessed as dihydroxylcinobufagin formation at 100 uM at 37 degC after 30 mins by UFLC-ESI-MS analysis in presence of NADPH-generating system; type: ADME; conditions: 0.5 h; in short: as §1
Liver microsome [6] = experiment: Drug metabolism in human liver microsomes assessed as 5beta-hydroxylcinobufagin formation at 100 uM at 37 degC after 30 mins by […] in presence of 1 uM ketoconazole CYP3A4 inhibitor; type: ADME; conditions: 0.5 h
Liver microsome [7] = experiment: Drug metabolism in human liver microsomes assessed as 1alpha-hydroxylcinobufagin formation at 100 uM at 37 degC after 30 mins […] in presence of 10 uM furafylline CYP1A2 inhibitor; type: ADME; conditions: 0.5 h
Liver microsome [8] = experiment: Drug metabolism in human liver microsomes assessed as 5beta-hydroxylcinobufagin formation at 100 uM at 37 degC after 30 mins by UFLC-ESI-MS analysis in presence of 10 uM furafylline CYP1A2 inhibitor; type: ADME; conditions: 0.5 h
In short: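 Pooled human liver microsomes (10 donors, both sexes) in 100 mM potassium phosphate pH 7.4 were incubated with CB and a selective P450 inhibitor. Reaction was started with NADPH-generating system after 3 min preincubation at 37°C and stopped with ice-cold acetonitrile. Hydroxylated products were quantified by UFLC-DAD at 294 nm; three experiments in duplicate.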

Liver microsome [9] = experiment: Drug metabolism in human liver microsomes assessed as 5beta-hydroxylcinobufagin formation at 100 uM at 37 degC after 30 mins […] in presence of 2.5 uM 8-methoxypsoralen CYP2A6 inhibitor; type: ADME; conditions: 0.5 h
Liver microsome [10] = experiment: Drug metabolism in human liver microsomes assessed as 1alpha-hydroxylcinobufagin formation at 100 uM at 37 degC after 30 mins […] in presence of 50 uM triethylenethiophosphoramide CYP2B6 inhibitor; type: ADME; conditions: 0.5 h
Liver microsome [11] = experiment: Drug metabolism in human liver microsomes assessed as 5beta-hydroxylcinobufagin formation at 100 uM at 37 degC after 30 mins […] in presence of 10 uM sulfaphenazole CYP2C9 inhibitor; type: ADME; conditions: 0.5 h
Liver microsome [12] = experiment: Drug metabolism in human liver microsomes assessed as 1alpha-hydroxylcinobufagin formation at 100 uM at 37 degC after 30 mins […] in presence of 20 uM omeprazole CYP2C19 inhibitor; type: ADME; conditions: 0.5 h
[13] = Drug metabolism in Colony-bred Chinese Bama minipig liver microsomes assessed as 1alpha-hydroxylcinobufagin formation at 100 uM at 37 degC after 30 mins by UFLC-ESI-MS analysis in presence of 10 uM furafylline CYP1A2 inhibitor; type: ADME, Sus scrofa; conditions: pig, 0.5 h
In short: (§2)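 Chemical inhibition: selective P450 inhibitors (furafylline, sulfaphenazole, ketoconazole) added to liver microsome incubations in 100 mM potassium phosphate pH 7.4 with NADPH-generating system at 37°C. Hydroxylated metabolite formation quantified by UFLC at 294 nm against standards. Mean ± S.D. of three experiments in duplicate.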

[14] = Drug metabolism in Colony-bred Chinese Bama minipig liver microsomes assessed as 1alpha-hydroxylcinobufagin formation at 100 uM at 37 degC after 30 mins by UFLC-ESI-MS analysis in presence of 10 uM sulfaphenazole CYP2C9 inhibitor; type: ADME, Sus scrofa; conditions: pig, 0.5 h; in short: as §2
[15] = Drug metabolism in cynomolgus monkey liver microsomes assessed as 1alpha-hydroxylcinobufagin formation at 100 uM at 37 degC after 30 mins by UFLC-ESI-MS analysis in presence of 10 uM sulfaphenazole CYP2C9 inhibitor; type: ADME, Macaca fascicularis; conditions: 0.5 h; in short: as §2
[16] = Drug metabolism in Swiss-Hauschka (ICR) mouse liver microsomes assessed as 1alpha-hydroxylcinobufagin formation at 100 uM at 37 degC after 30 mins by UFLC-ESI-MS analysis; type: ADME; conditions: 0.5 h, read-out: Km(app); in short: as §1
[17] = Ratio of Vmax/Km in cynomolgus monkey liver microsomes assessed as 1alpha-hydroxylcinobufagin formation at 100 uM […] by UFLC-ESI-MS analysis; type: ADME, Macaca fascicularis; conditions: 0.5 h
Liver microsome [18] = experiment: Ratio of Vmax/Km in beagle dog liver microsomes assessed as 1alpha-hydroxylcinobufagin formation at 100 uM […] by UFLC-ESI-MS analysis; type: ADME, Canis lupus familiaris; conditions: 0.5 h
[19] = Ratio of Vmax/Km in Colony-bred Chinese Bama minipig liver microsomes assessed as 1alpha-hydroxylcinobufagin formation at 100 uM […] by UFLC-ESI-MS analysis; type: ADME, Sus scrofa; conditions: pig, 0.5 h
Liver microsome [20] = experiment: Drug metabolism in human liver microsomes assessed as 5beta-hydroxylcinobufaginn formation per mg of protein at 100 uM […] by UFLC-ESI-MS analysis; type: ADME; conditions: 0.5 h
Liver microsome [21] = experiment: Drug metabolism in beagle dog liver microsomes assessed as 5beta-hydroxylcinobufaginn formation per mg of protein at 100 uM at 37 degC after 30 mins by UFLC-ESI-MS analysis; type: ADME, Canis lupus familiaris; conditions: 0.5 h; in short: as §1
Liver microsome [22] = experiment: Ratio of Vmax/Km in human liver microsomes assessed as 5beta-hydroxylcinobufaginn formation at 100 uM at 37 degC […] by UFLC-ESI-MS analysis; type: ADME; conditions: 0.5 h
[23] = Ratio of Vmax/Km in cynomolgus monkey liver microsomes assessed as 5beta-hydroxylcinobufaginn formation at 100 uM […] by UFLC-ESI-MS analysis; type: ADME, Macaca fascicularis; conditions: 0.5 h
[24] = Drug metabolism in cynomolgus monkey liver microsomes assessed as 1alpha-hydroxylcinobufagin formation per mg of protein at 100 uM at 37 degC after 30 mins by UFLC-ESI-MS analysis; type: ADME, Macaca fascicularis; conditions: 0.5 h; in short: as §1
Liver microsome [25] = experiment: Drug metabolism in beagle dog liver microsomes assessed as 1alpha-hydroxylcinobufagin formation per mg of protein at 100 uM at 37 degC after 30 mins by UFLC-ESI-MS analysis; type: ADME, Canis lupus familiaris; conditions: 0.5 h; in short: as §1
[26] = Drug metabolism in Swiss-Hauschka (ICR) mouse liver microsomes assessed as 1alpha-hydroxylcinobufagin formation per mg of protein at 100 uM at 37 degC after 30 mins by UFLC-ESI-MS analysis; type: ADME; conditions: 0.5 h; in short: as §1
Liver microsome [27] = experiment: Drug metabolism in human liver microsomes assessed as 1alpha-hydroxylcinobufagin formation at 100 uM […] by UFLC-ESI-MS analysis; type: ADME; conditions: 0.5 h, read-out: Km(app)

Structure (SMILES): CC(=O)O[C@H]1[C@H]2O[C@]23[C@@H]2CC[C@@H]4C[C@@H](O)CC[C@]4(C)[C@H]2CC[C@]3(C)[C@H]1c1ccc(=O)oc1 [CINOBUFAGIN]
- Drug metabolism [1]: metabolite_detected
- Drug metabolism [2]: metabolite_detected
- Drug metabolism [3]: metabolite_detected
- Drug metabolism [4]: metabolite_detected
- Drug metabolism [5]: metabolite_detected
- Drug metabolism (Liver microsome [6]): metabolite_not_detected
- Drug metabolism (Liver microsome [7]): metabolite_detected
- Drug metabolism (Liver microsome [8]): metabolite_detected
- Drug metabolism (Liver microsome [9]): metabolite_detected
- Drug metabolism (Liver microsome [10]): metabolite_detected
- Drug metabolism (Liver microsome [11]): metabolite_detected
- Drug metabolism (Liver microsome [12]): metabolite_detected
- Drug metabolism [13]: metabolite_detected
- Drug metabolism [14]: metabolite_detected
- Drug metabolism [15]: metabolite_detected
- Km [16]: 14.1 µM
- Vmax/Km [17]: 62 µL/min/mg
- Vmax/Km (Liver microsome [18]): 387.9 µL/min/mg
- Vmax/Km [19]: 14.5 µL/min/mg
- Vmax (Liver microsome [20]): 1.17 nmol/min/mg
- Vmax (Liver microsome [21]): 0.44 nmol/min/mg
- Vmax/Km (Liver microsome [22]): 57.4 µL/min/mg
- Vmax/Km [23]: 216.5 µL/min/mg
- Vmax [24]: 2.12 nmol/min/mg
- Vmax (Liver microsome [25]): 1.28 nmol/min/mg
- Vmax [26]: 8.39 nmol/min/mg
- Km (Liver microsome [27]): 12.5 µM
